Results published in ChEMBL document CHEMBL3352447, “Structural development studies of PPARs ligands based on tyrosine scaffold” (Eur J Med Chem, 2015).
pEC50: −log10 of the molar value. Active and inactive are the calls of the source. The rule behind the calls is not given here.

Assays:
Format in all cases: cell-based
[1] = molecular target: T1, Peroxisome proliferator-activated receptor gamma (Homo sapiens, UniProt P37231); assay: Agonist activity at human GAL4-PPARgamma ligand binding domain expressed in human HepG2 cells by luciferase reporter gene assay; conditions: for EC50: hepg2; for pEC50: read-out: EC50
T1 sequence (P37231 whole entry): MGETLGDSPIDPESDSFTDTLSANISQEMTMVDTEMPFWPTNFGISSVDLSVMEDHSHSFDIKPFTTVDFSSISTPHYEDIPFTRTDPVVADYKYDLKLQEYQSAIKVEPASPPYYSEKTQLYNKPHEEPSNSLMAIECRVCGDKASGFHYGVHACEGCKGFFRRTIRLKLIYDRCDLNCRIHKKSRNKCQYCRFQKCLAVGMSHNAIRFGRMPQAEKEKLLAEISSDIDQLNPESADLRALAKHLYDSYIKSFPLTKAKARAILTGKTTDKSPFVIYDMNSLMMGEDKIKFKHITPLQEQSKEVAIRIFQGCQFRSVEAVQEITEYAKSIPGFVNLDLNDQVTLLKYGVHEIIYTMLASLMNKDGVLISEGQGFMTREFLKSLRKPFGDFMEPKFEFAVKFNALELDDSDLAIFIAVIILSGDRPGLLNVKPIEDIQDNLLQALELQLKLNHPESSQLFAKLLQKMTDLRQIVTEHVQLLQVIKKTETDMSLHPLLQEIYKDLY
How it was run: (§1)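 HepG2 cells grown in MEM with 10% heat-inactivated FBS, penicillin/streptomycin, 37 °C, 5% CO2. 10^5 cells/well seeded, transfected after 24 h by calcium phosphate with Gal4-PPAR LBD expression plasmid (30 ng), pGal5TKpGL3 luciferase reporter (100 ng) and pCMVbgal (250 ng). Ligand added 4 h post-transfection for 20 h, in triplicate. Luciferase read in cell extracts, with β-galactosidase measured using ONPG.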

[2] = molecular target: T2, Peroxisome proliferator-activated receptor gamma (Homo sapiens) (UniProt P37231); assay: Agonist activity at human GAL4-PPARgamma ligand binding domain expressed in human HepG2 cells assessed as maximum fold induction by luciferase reporter gene assay relative to rosiglitazone; how it was run: as §1
T2 sequence (whole entry): T1 sequence (P37231 whole entry)

[3] = molecular target: T3, Peroxisome proliferator-activated receptor alpha (Homo sapiens, UniProt Q07869); assay: Agonist activity at human GAL4-PPARalpha ligand binding domain expressed in human HepG2 cells by luciferase reporter gene assay; how it was run: as §1
T3 sequence (Q07869 whole entry): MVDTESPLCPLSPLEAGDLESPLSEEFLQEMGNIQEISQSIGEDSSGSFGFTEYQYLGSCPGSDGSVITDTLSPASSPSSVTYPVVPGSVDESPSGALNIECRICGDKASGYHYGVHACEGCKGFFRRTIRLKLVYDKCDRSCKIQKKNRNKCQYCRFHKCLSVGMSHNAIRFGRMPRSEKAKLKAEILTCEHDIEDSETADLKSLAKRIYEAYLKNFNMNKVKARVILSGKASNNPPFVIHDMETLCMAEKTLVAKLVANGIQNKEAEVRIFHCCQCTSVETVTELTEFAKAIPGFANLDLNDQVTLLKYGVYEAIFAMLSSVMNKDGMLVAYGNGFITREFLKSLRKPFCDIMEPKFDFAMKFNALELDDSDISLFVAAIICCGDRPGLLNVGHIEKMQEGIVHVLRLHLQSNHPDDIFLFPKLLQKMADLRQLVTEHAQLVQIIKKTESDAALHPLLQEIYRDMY

[4] = molecular target: T4, Peroxisome proliferator-activated receptor delta (Homo sapiens, UniProt Q03181); assay: Agonist activity at human GAL4-PPARdelta ligand binding domain expressed in human HepG2 cells by luciferase reporter gene assay
T4 sequence (Q03181 whole entry): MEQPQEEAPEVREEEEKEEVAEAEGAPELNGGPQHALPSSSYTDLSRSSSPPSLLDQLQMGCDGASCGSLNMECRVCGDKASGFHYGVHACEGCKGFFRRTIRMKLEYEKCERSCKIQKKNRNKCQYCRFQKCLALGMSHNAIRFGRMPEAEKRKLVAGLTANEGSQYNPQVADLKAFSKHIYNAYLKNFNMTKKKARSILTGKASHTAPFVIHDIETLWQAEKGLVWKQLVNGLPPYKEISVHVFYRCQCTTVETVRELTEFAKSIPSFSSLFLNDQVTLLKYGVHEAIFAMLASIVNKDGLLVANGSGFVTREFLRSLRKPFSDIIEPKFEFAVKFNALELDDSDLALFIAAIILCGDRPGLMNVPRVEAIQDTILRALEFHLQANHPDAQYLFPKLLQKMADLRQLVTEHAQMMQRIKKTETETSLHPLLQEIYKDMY

[5] = molecular target: T5, Peroxisome proliferator-activated receptor alpha (Homo sapiens) (UniProt Q07869); assay: Agonist activity at human GAL4-PPARalpha ligand binding domain expressed in human HepG2 cells assessed as maximum fold induction by luciferase reporter gene assay relative to Wy-14643; how it was run: as §1
T5 sequence (whole entry): T3 sequence (Q07869 whole entry)

Row | Compound | EC50 [1] | Emax [2] | EC50 [3] | pEC50 [1] | EC50 [4] | Emax [5]
1 | Cc1cccc(Nc2cc(Cl)nc(SCC(=O)O)n2)c1C [PIRINIXIC ACID] | Not Active | inactive | – | – | – | –
2 | CC(=O)/C=C(\C)NC(Cc1ccc(OCCOc2ccc(/C=C/c3ccccc3)cc2)cc1)C(=O)O (stereo not given) | – | 61% | Not Active | 6.60 | Not Active | –
3 | CCCc1c(OCCCOc2ccc(OCC(=O)O)cc2)ccc(C(C)=O)c1O | Not Active | – | Not Active | – | – | –
4 | C/C(=C\C(=O)c1ccccc1)NC(Cc1ccc(OCCCOc2ccc(/C=C/c3ccccc3)cc2)cc1)C(=O)O (stereo not given) | – | 65% | – | 7.33 | Not Active | 9%
5 | C/C(=C\C(=O)c1ccccc1)NC(Cc1ccc(OCCOc2ccc(/N=N/c3ccccc3)cc2)cc1)C(=O)O (stereo not given) | – | 54% | Not Active | 6.74 | Not Active | –
6 | C/C(=C\C(=O)c1ccccc1)NC(Cc1ccc(OCCCOc2ccc(/N=N/c3ccc(Cl)cc3)cc2)cc1)C(=O)O (stereo not given) | – | 59% | Not Active | 7.33 | Not Active | –
7 | C/C(=C\C(=O)c1ccccc1)NC(Cc1ccc(OCCCOc2ccc(/N=N/c3ccc([N+](=O)[O-])cc3)cc2)cc1)C(=O)O (stereo not given) | – | 54% | Not Active | 7.54 | Not Active | –
8 | O=C(/C=C/c1ccccc1)NC(Cc1ccc(OCCOc2ccc(/C=C/c3ccccc3)cc2)cc1)C(=O)O (stereo not given) | – | 45% | Not Active | 6.19 | Not Active | –
9 | C/C(=C\C(=O)c1ccccc1)NC(Cc1ccc(OCCOc2ccc(/N=N/c3ccc(Cl)cc3)cc2)cc1)C(=O)O (stereo not given) | – | 52% | Not Active | 7.41 | Not Active | –
10 | COc1ccc(/N=N/c2ccc(OCCCOc3ccc(CC(N/C(C)=C/C(=O)c4ccccc4)C(=O)O)cc3)cc2)cc1 (stereo not given) | – | 24% | Not Active | – | Not Active | –
11 | CN(CCOc1ccc(CC2SC(=O)NC2=O)cc1)c1ccccn1 (stereo not given) [ROSIGLITAZONE] | – | – | Not Active | – | – | inactive
12 | C/C(=C\C(=O)c1ccccc1)NC(Cc1ccc(OCCCOc2ccc(/N=N/c3ccccc3)cc2)cc1)C(=O)O (stereo not given) | – | 31% | – | 5.86 | Not Active | 8%

Now from value to compound:

Row | EC50 [1] | Emax [2] | EC50 [3] | pEC50 [1] | EC50 [4] | Emax [5] | Compound
13 | – | 77% | Not Active | 7.68 | Not Active | – | C/C(=C\C(=O)c1ccccc1)NC(Cc1ccc(OCCOc2ccc(/C=C/c3ccc(C)cc3)cc2)cc1)C(=O)O (stereo not given)
14 | – | 75% | – | 7.92 | Not Active | 20% | C/C(=C\C(=O)c1ccccc1)NC(Cc1ccc(OCCOc2ccc(/C=C/c3ccccc3)cc2)cc1)C(=O)O (stereo not given)
15 | – | 56% | Not Active | 7.92 | Not Active | – | C/C(=C\C(=O)c1ccccc1)NC(Cc1ccc(OCCCOc2ccc(/C=C/c3ccc(Cl)cc3)cc2)cc1)C(=O)O (stereo not given)
16 | – | 50% | Not Active | 7.59 | Not Active | – | C/C(=C\C(=O)c1ccccc1)NC(Cc1ccc(OCCOc2ccc(/C=C/c3ccc(Cl)cc3)cc2)cc1)C(=O)O (stereo not given)
17 | – | 46% | Not Active | 7.49 | Not Active | – | C/C(=C\C(=O)c1ccccc1)NC(Cc1ccc(OCCCOc2ccc(/C=C/c3ccc(C(F)(F)F)cc3)cc2)cc1)C(=O)O (stereo not given)
18 | – | 69% | Not Active | 7.08 | Not Active | – | C/C(=C\C(=O)c1ccccc1)NC(Cc1ccc(OCCOc2ccc(/C=C/c3ccc(C(F)(F)F)cc3)cc2)cc1)C(=O)O (stereo not given)
